Experimental data published in ChEMBL document CHEMBL1132168, “Cycloalkanecarboxylic esters derived from lysergol, dihydrolysergol-I, and elymoclavine as partial agonists and antagonists at rat 5-HT2A receptors: pharmacological evidence that the indolo[4,3-fg]quinoline system of the ergolines is responsible for high 5-HT2A receptor affinity” (J Med Chem, 1999).
Values joined by “and” are separate entries in the source; they are usually repeats but may differ in a detail not shown here. Identical values can stand only once.

Key:
[1] = biological target: 5-hydroxytryptamine receptor 2A (Rattus norvegicus) (UniProt P14842); test: Relative potency towards 5-HT2A receptor of rat tail artery; format: functional, tissue-based
Method in brief: (§1)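 Endothelium-denuded rat caudal artery segments, resting force 5 mN, with prazosin 30 nM and cocaine 6 μM present. Two cumulative curves were run on each segment 60 min apart: first 5-HT, then the test agonist. pKP was taken from a Kenakin plot of equieffective 5-HT and agonist concentrations. Mean ± SEM from n segments, ≥2 animals.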

[2] = biological target: T1, Adrenergic receptor alpha-1 (Rattus norvegicus, UniProt P15823+P23944+P43140); test: Ability to block alpha-1 adrenergic receptor-mediated contractions of rat aorta.; format: functional
T1 sequence (P15823 whole entry): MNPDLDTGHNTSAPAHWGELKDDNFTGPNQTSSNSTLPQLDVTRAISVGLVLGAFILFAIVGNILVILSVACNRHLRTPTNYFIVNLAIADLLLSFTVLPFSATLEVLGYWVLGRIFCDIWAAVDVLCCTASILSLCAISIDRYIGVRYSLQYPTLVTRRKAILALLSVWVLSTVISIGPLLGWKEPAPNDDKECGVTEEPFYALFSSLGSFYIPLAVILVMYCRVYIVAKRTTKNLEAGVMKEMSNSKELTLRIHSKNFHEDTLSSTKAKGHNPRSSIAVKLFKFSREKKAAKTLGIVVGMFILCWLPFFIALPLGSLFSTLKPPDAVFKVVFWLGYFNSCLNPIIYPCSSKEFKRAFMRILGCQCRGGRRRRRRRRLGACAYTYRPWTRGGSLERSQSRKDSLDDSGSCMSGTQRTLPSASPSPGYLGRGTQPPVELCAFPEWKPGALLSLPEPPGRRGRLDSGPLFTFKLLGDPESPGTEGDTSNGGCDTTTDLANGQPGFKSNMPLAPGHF
T1 sequence (P23944 whole entry): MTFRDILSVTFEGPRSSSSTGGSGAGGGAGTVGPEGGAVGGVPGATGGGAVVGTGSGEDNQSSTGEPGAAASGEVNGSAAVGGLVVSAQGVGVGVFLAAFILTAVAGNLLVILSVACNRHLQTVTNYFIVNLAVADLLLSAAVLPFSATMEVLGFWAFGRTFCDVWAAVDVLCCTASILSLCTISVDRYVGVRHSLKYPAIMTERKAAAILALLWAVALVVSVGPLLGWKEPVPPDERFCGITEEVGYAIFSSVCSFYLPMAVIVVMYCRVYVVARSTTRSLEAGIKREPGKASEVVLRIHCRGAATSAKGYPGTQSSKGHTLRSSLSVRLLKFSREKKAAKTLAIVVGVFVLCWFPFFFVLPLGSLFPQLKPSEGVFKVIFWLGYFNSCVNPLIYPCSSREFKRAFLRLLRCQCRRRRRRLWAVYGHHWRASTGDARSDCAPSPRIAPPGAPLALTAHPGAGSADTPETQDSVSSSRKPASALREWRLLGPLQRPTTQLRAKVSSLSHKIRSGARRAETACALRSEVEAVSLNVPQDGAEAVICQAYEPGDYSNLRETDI
T1 sequence (P43140 whole entry): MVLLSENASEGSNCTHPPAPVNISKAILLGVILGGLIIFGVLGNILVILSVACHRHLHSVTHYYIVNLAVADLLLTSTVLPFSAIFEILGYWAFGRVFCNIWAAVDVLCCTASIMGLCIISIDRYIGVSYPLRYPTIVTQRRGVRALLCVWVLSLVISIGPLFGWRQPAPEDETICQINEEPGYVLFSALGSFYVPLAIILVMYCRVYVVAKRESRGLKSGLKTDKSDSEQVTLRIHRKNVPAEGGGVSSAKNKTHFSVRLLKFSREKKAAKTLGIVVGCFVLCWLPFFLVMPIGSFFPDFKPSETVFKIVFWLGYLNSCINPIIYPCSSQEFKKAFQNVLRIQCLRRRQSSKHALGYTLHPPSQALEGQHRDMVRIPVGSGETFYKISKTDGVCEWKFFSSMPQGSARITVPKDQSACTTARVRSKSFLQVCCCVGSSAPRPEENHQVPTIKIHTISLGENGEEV
Method in brief: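 Endothelium-denuded rat thoracic aorta rings (4–6 mm) in modified Krebs-Henseleit, 37 °C, 95% O2/5% CO2, with (R,S)-propranolol 1 μM. Resting force 20 mN. During 140 min equilibration, rings were stimulated twice with (R)-phenylephrine 100 nM. Two cumulative phenylephrine contraction curves were run, without and then with antagonist added 30 min before.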

[3] = biological target: T2, 5-hydroxytryptamine receptor 2A (Rattus norvegicus, UniProt P14842); test: Partial agonism at 5-HT2A receptor was evaluated in presence of ketanserin (3-10 nM) in isolated rat tail artery; format: functional, tissue-based; details: read-out: pA2 (converted)
Method in brief: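 Rat caudal artery, endothelium removed, with prazosin 30 nM and cocaine 6 μM present. A 5-HT curve was followed after 60 min by a cumulative agonist curve, with ketanserin 3 nM added 30 min beforehand. The rightward shift was compared with that in control segments run without ketanserin.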

[4] = Specificity towards 5-HT2A receptor to that of alpha-1 adrenoceptor.; format: functional
[5] = biological target: 5-hydroxytryptamine receptor 2A (Rattus norvegicus) (UniProt P14842); details: Tail
[6] = biological target: 5-hydroxytryptamine receptor 2A (Rattus norvegicus) (UniProt P14842); test: Effectiveness in blocking 5-HT2A receptor-mediated contractions of rat tail artery; format: functional, tissue-based
Method in brief: (§2)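 Endothelium-denuded rat ventral caudal artery segments (4–5 mm), isometric, resting force 5 mN. Segments were primed once with 5-HT 1 μM during 120 min equilibration. Prazosin 30 nM and cocaine 6 μM were present throughout. Two cumulative 5-HT curves were run 60 min apart, the second after 30–60 min with antagonist. pKP by Marano–Kaumann; pA2 by Schild or as apparent pA2. Mean ± SEM, n segments, ≥2 animals.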

[7] = biological target: 5-hydroxytryptamine receptor 2A (Rattus norvegicus) (UniProt P14842); test: Intrinsic activity towards 5-HT2A receptor of rat tail artery; format: functional, tissue-based; method in brief: as §1
[8] = biological target: 5-hydroxytryptamine receptor 1B (Homo sapiens, UniProt P28222); test: Affinity of compound towards 5-hydroxytryptamine 1B receptor in isolated guinea-pig iliac artery; format: functional, tissue-based, Cavia porcellus; details: target entry is the homologue from another species; read-out: pA2 (converted)
Method in brief: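 Iliac artery segments (1–2 mm), resting force 5 mN. Krebs-Henseleit contained ketanserin 1 μM, mepyramine 0.3 μM, cimetidine 30 μM and cocaine 30 μM. […] Two 5-HT curves were run 80 min apart, the second after 45 min with compound.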

[9] = Specificity of compound towards 5-HT2A receptor to that of 5-HT1B receptor; format: functional
[10] = biological target: T2, 5-hydroxytryptamine receptor 2A; test: Blocking 5-HT2A receptor-mediated contractions of rat tail artery; format: functional, tissue-based; details: read-out: pA2 (converted); method in brief: as §2
[11] = biological target: T2, 5-hydroxytryptamine receptor 2A; test: Effectiveness of compound in blocking 5-hydroxytryptamine 2A receptor-mediated contractions of rat tail artery; format: functional, tissue-based; details: read-out: pA2 (converted); method in brief: as §2

5-hydroxytryptamine receptor 1B, sequence (P28222 whole entry): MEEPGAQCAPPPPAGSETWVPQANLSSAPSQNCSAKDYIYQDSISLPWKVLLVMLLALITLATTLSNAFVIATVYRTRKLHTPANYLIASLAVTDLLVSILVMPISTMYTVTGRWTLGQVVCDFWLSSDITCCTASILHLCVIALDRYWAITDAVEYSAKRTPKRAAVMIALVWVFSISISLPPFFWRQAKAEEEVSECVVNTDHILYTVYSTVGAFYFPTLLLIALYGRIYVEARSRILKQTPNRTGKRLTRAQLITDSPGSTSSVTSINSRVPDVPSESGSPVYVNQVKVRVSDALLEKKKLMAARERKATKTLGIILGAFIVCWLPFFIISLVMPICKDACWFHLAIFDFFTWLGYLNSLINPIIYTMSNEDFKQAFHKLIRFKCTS
5-hydroxytryptamine receptor 2A (Rattus norvegicus), sequence (P14842 whole entry): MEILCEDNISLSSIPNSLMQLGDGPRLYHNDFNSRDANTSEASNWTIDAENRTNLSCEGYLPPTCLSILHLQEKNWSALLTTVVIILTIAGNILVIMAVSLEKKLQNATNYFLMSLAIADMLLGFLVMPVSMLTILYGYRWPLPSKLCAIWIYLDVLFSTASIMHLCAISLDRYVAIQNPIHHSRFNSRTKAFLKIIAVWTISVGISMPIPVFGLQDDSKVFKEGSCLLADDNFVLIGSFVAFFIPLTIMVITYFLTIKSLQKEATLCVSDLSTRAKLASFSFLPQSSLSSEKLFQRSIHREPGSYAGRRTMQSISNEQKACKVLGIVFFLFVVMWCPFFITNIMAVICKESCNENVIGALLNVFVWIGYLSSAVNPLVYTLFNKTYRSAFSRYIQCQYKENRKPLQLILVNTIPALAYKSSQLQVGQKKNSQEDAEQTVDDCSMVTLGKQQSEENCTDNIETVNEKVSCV
T2 sequence (P14842 whole entry): as above

| SMILES | Relative potency [1] [%] | pA2 [2] | Kb [3] [nM] | Specificity [4] | pKp [5] | pKp [6] | Intrinsic activity [7] | Kb [8] [nM] | Specificity [9] | Kb [10] [nM] | Kb [11] [nM] |
| --- | --- | --- | --- | --- | --- | --- | --- | --- | --- | --- | --- |
| CN1C[C@H](COC(=O)C2CCCCC2)C=C2c3cccc4[nH]cc(c34)C[C@H]21.O=C(O)/C=C\C(=O)O | 49 | 5.05 | 0.661 | 68 | 6.88 | 6.92 | 0.18 | – | – | – | – |
| CC(C)n1cc2c3c(cccc31)C1=C[C@@H](CO)CN(C)[C@@H]1C2.O=C(O)/C=C\C(=O)O | – | 6.05 | – | 1260 | – | – | – | 209 | 295 | 0.708 | – |
| CC(C)n1cc2c3c(cccc31)[C@H]1C=C(CO)CN(C)[C@@H]1C2.O=C(O)/C=C\C(=O)O | – | 5.69 | – | 2820 | – | – | – | 851 | 1180 | 0.724 | – |
| CC(C)n1cc2c3c(cccc31)[C@H]1C[C@@H](COC(=O)C3CC3)CN(C)[C@@H]1C2.O=C(O)/C=C\C(=O)O | – | 5.55 | – | 468 | – | – | – | – | – | – | 6.03 |
| CC(C)n1cc2c3c(cccc31)[C@H]1C[C@@H](CO)CN(C)[C@@H]1C2.O=C(O)/C=C\C(=O)O | – | 6.12 | – | 240 | – | – | – | 1860 | 589 | 3.16 | – |
| CC(C)n1cc2c3c(cccc31)C1=C[C@@H](COC(=O)C3CCCCCC3)CN(C)[C@@H]1C2.O=C(O)/C=C\C(=O)O | – | 4.93 | – | 661 | – | – | – | – | – | – | 17.8 |
| CN1C[C@H](COC(=O)C2CCCC2)C=C2c3cccc4[nH]cc(c34)C[C@H]21.O=C(O)/C=C\C(=O)O | 128 | 5.32 | 0.741 | 120 | – | 7.4 and 7.27 | 0.11 | – | – | – | – |
